Data reported in ChEMBL document CHEMBL1125186, “GABA-uptake inhibitors: construction of a general pharmacophore model and successful prediction of a new representative” (J Med Chem, 1991).

What was measured:
Rattus norvegicus = organism: Rattus norvegicus; test: Concentration required for 50% inhibition of GABA uptake in rat brain; assay type: functional
Procedure, shortened: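 Rat corpus striatum synaptosomes from a 0.32 M sucrose homogenate: 1000g spin, then 20000g pellet, both at 4 °C. Synaptosomes (1 mg protein) incubated 2 min at 37 °C in pH 7.4 Krebs-Ringer phosphate with 0.15 M NaCl, [3H]GABA (25–40 Ci/mmol) and test compound up to 10⁻⁴ M. Stopped by dilution with NaCl-free medium, centrifuged; pellet radioactivity counted. IC50 derived from the concentration range.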

[1] = I/U is the ratio of zwitterionic (I) to that of unionized […]; assay type: ADME
Procedure, shortened: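 Ratio of zwitterionic (I) to un-ionized (U) species calculated by the Wegscheider method.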

[2] = Dissociation constant was measured by potentiometric titrations; assay type: physicochemical
Procedure, shortened: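 pKa determined by potentiometric titration; values are means of at least two determinations.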

[3] = Partition coefficient (logP); assay type: physicochemical; details: octanol/water
Procedure, shortened: (§1)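 Conventional shake-flask partitioning at room temperature, 1-octanol or cyclohexane against 0.15 M phosphate buffer pH 7.4. Compound in the aqueous phase quantified spectrophotometrically. Means of at least two determinations.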

[4] = Partition coefficient (logP) (cyclohexane); assay type: physicochemical; details: cyclohexane/phosphate buffer pH 7.4; procedure, shortened: as §1
[5] = Delta logPoct-cyc; assay type: ADME; details: octanol/water
Procedure, shortened: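 ΔP taken as log Poct minus log Pcyc. Both come from shake-flask partitioning at room temperature against 0.15 M phosphate buffer pH 7.4, with the aqueous phase read spectrophotometrically.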

[6] = Dissociation constant was measured as pKa1 by potentiometric titrations
[7] = Concentration required for 50% inhibition of GABA uptake in rat brain

CCCC1CC=C(C(=O)O)CN1 (configuration not stated)
IC50 (Rattus norvegicus): > 100 µM

CN1CC(C(=O)O)=CCC1CCCCc1ccccc1 (configuration not stated)
IC50 (Rattus norvegicus): > 100 µM

CCCC1CC=C(C(=O)OCC)CN1 (configuration not stated)
IC50 (Rattus norvegicus): > 100 µM

O=C(O)C1=CCC(CCc2ccccc2)NC1 (configuration not stated)
IC50 (Rattus norvegicus): 100 µM

CCOC(=O)C1=CCC(CCC(c2ccccc2)c2ccccc2)NC1 (configuration not stated)
IC50 (Rattus norvegicus): 37 µM

CCC1CC=C(C(=O)O)CN1 (configuration not stated)
IC50 (Rattus norvegicus): > 100 µM

Cl.O=C(O)C1=CCC(CCC(c2ccccc2)c2ccccc2)NC1 (configuration not stated)
Ratio [1]: 7000
pKa2 [2]: 9.25
logP [3]: 0.71
logP [4]: -2
IC50 (Rattus norvegicus): 0.1 µM
delta logP [5]: 2.71
pKa [6]: 3.79

CCOC(=O)C1=CCC(CC)NC1 (configuration not stated)
IC50 (Rattus norvegicus): > 100 µM

O=C(O)C1=CCC(CCCCc2ccccc2)NC1 (configuration not stated)
IC50 (Rattus norvegicus): > 100 µM

CC1CC=C(C(=O)O)CN1 (configuration not stated)
IC50 (Rattus norvegicus): 40 µM

O=C(O)C1CCCN(CCC=C(c2ccccc2)c2ccccc2)C1 (configuration not stated)
Ratio [1]: 6000
pKa2 [2]: 9.23
logP [3]: 0.99
logP [4]: -0.43
delta logP [5]: 1.43
pKa [7]: 3.57
